Compounds with a hit are over-represented: about 2.6% of the library has one in this group of screens.
core dimer inh: inhibitors of HCV core protein dimerization, primary screen, biochemical, TR-FRET, high-throughput; TR-FRET GST/Flag-core106 dimerization, 1536-well; inhibition, % at 5 µM; 300,000 tested, 0.33% active; AID 1899, 2009;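 active means inhibition above the mean of all tested compounds plus 3 SD, set per screening campaign, cut at about 45% in these data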
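System – GST-tagged and Flag-tagged HCV core protein residues 1-106 · Repeats – one well for each compound · Technique – TR-FRET 671 and 617 nm emission · Doses – one concentration, 5 µM, in 0.5% DMSO · Times – 4 h, 22.5 °C incubation · Also added – Eu donor and XL665 acceptor anti-tag antibodies · Measure – percent inhibition of core106 dimerization signal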
NadD inh: inhibitors of S. aureus NadD, primary screen, biochemical, colorimetric, uHTS. Nicotinate-nucleotide adenylyltransferase NadD (Staphylococcus aureus N315). purified NadD enzyme, colorimetric absorbance read-out. inhibition, % at 20 µM. 360,000 tested, 0.78% active. AID 602399, 2012; in the data active means inhibition above about 26%
rCAG binder: binders of r(CAG) RNA repeats, primary screen, biochemical, fluorescence; r(CAG) RNA repeat, TO-PRO-1 dye displacement fluorescence; inhibition, % at 3 µM; 370,000 tested, 1.3% active; AID 651821, 2012;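 active means inhibition above the plate cutoff, the mean of all test compounds on that plate plus 3 SD, cut at about 35% in these data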;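 further: higher means more dye released from RNA so lower well fluorescence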
ABHD5-PLIN5 inh: ABHD5-PLIN5 interaction inhibitors, primary screen, cell lysate, split luciferase complementation, luminescence; Perilipin-5 (Homo sapiens) + 1-acylglycerol-3-phosphate O-acyltransferase ABHD5 (Homo …; Split G. princeps luciferase complementation, 4 h; inhibition, % at 4 µM; 360,000 tested, 0.78% active;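 active means inhibition above the mean inhibition across every tested compound plus 3 SD, cut at about 22% in these data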
A number is an active result; n = inactive; x = no result shown.

SMILES	core dimer inh	NadD inh	rCAG binder	ABHD5-PLIN5 inh
COc1ccc(C2=NN3C(C2)c2ccccc2OC32C(=O)N(C)c3ccccc32)cc1 (centres undefined)	65.2	n	n	n
Cc1ccc(-n2nnnc2SCC(=O)Nc2ccc3c(c2)OCCO3)cc1C	n	n	n	n
Cc1ccc(NC(=O)c2nc[nH]c2C(=O)NCCN(CCNC(=O)c2[nH]cnc2C(=O)Nc2ccc(C)cc2)CCNC(=O)c2[nH]cnc2C(=O)Nc2ccc(C)cc2)cc1	x	37.9	n	n
Cc1ccc(NC(=O)c2cc3ccccc3cc2O)cc1	n	n	n	n
O=C(CC(c1ccccc1)(c1ccccc1)c1ccccc1)N[C@@H](Cc1ccccc1)C(=O)O	n	n	n	n
O=C(C[C@H]1C[C@H](C(=O)N2CCCCC2)[C@@]2(CCc3ccccc3)c3[nH]c4cc(-c5ccco5)ccc4c3CCN2C1=O)NCc1ccco1	x	51	n	n
CN1CCN(c2ccc(Cl)cc2NC(=O)/C=C/c2cccc(F)c2)CC1	n	n	n	22
CCN(CC)S(=O)(=O)c1ccc(N2CCOCC2)c(NC(=O)c2c3c(nc4ccccc24)CCC3)c1	76.6	n	n	n
COc1ccc(NC(=O)Nc2ccc3c(c2)C(=O)N([C@H](C)CO)C[C@H](C)[C@@H](CN(C)Cc2ccc(Cl)c(Cl)c2)OCCCC[C@@H](C)O3)cc1	x	39.6	n	n
CCc1nc2c(sc3nc4c(cc32)COC(C)(C)C4)c(=O)n1Cc1ccccc1	n	n	n	n
CC1(C)Cc2c(c(-c3ccco3)nc3sc4c(NCCN5CCOCC5)ncnc4c23)CO1	n	n	n	n
COC(=O)c1cc(C(C)c2c[nH]c3ccccc23)n2ccccc12 (centres undefined)	x	x	n	x
CN(C)CCCNC(=O)C[C@H]1C[C@H](C(=O)N2CCCCC2)[C@@]2(CCc3ccccc3)c3[nH]c4ccc(Cl)cc4c3CCN2C1=O	x	n	n	22
CCc1nc2nc(C)c(NS(=O)(=O)c3ccc(Cl)cc3)c(=O)n2[nH]1	n	n	n	n
Nc1ccn([C@@H]2O[C@H](C(=O)Nc3cc(C(F)(F)F)cc(C(F)(F)F)c3)[C@@H](O)[C@H]2O)c(=O)n1	x	n	n	n
CCOc1cccc2sc(N(CCCN(C)C)C(=O)c3ccc(S(=O)(=O)N(CC)Cc4ccccc4)cc3)nc12	n	n	n	22.6
N#C/C(=C/C=C/c1ccccc1)C(=O)Nc1ccccc1	n	n	n	n
O=C(c1cc(C2CC2)on1)N(C1CCCCC1)C1CCCCC1	x	x	n	x
CC(=O)N(c1ccc2oc(=O)sc2c1)S(=O)(=O)c1cccs1	n	n	n	n
c1coc(-c2ccnc3nc(-n4cccc4)nn23)c1	56.5	n	n	n
O=C(O)c1ccc2c(c1)[C@@H]1C=CC[C@@H]1[C@H](c1ccccn1)N2	n	n	81.9	n
C/C(=N\Nc1ccc(C(=O)c2c(C)cc3ccccn23)cc1[N+](=O)[O-])c1ccc(O)cc1	n	36	n	n
Cc1ccc(S(=O)(=O)N2[C@@H](c3ccccc3F)C(C(=O)O)=CC[C@H]2c2ccc(Cl)c(Cl)c2)cc1	n	n	74.4	n
Cc1ccccc1CN(C)C[C@@H]1OCc2cnnn2CCCC(=O)N([C@H](C)CO)C[C@H]1C	x	n	n	n
CCn1c2ccccc2c2cc(/C=N/NC(=O)c3cccc(C)c3)ccc21	47.9	n	n	n
SMILES	core dimer inh	NadD inh	rCAG binder	ABHD5-PLIN5 inh
O=C(Nc1cccc(S(=O)(=O)N2CCOCC2)c1)c1c2c(nc3ccccc13)CCC2	74.2	n	n	n
Oc1cc(O)c(CN2CCOCC2)cc1CN1CCOCC1	x	n	n	22.4
O=C1/C(=C\c2ccco2)SC(=S)N1c1ccc(O)cc1	n	n	n	n
O=C(CCC(=O)c1cccs1)Nc1ccc(F)c(F)c1F	52.4	n	n	n
Cc1ccc(NS(=O)(=O)c2ccc(NS(=O)(=O)c3cccs3)cc2)cc1	n	n	n	n
O=[N+]([O-])c1cc(-c2nnc(Nc3ccccc3)c3ccccc23)ccc1N1CCOCC1	n	n	n	n
C=CCN(CC#Cc1ccccc1)CC=C	x	x	n	x
Cc1c(NC(=O)COC(=O)c2cc(-c3ccc(-c4ccccc4)cc3)nc3ccccc23)c(=O)n(-c2ccccc2)n1C	49.2	49.8	n	n
COc1ccc(OC)c(CN2C(=O)c3ccnn3CC2(C)c2nnnn2C2CCCC2)c1 (centres undefined)	x	x	n	x

From PubChem BioAssay
